# Measured values: ChEMBL document CHEMBL1681772 (Bioorg Med Chem, 2011)
# Biological target: T1, Prostaglandin G/H synthase 1 (Ovis aries, UniProt P05979)
# T1 sequence (P05979 whole entry): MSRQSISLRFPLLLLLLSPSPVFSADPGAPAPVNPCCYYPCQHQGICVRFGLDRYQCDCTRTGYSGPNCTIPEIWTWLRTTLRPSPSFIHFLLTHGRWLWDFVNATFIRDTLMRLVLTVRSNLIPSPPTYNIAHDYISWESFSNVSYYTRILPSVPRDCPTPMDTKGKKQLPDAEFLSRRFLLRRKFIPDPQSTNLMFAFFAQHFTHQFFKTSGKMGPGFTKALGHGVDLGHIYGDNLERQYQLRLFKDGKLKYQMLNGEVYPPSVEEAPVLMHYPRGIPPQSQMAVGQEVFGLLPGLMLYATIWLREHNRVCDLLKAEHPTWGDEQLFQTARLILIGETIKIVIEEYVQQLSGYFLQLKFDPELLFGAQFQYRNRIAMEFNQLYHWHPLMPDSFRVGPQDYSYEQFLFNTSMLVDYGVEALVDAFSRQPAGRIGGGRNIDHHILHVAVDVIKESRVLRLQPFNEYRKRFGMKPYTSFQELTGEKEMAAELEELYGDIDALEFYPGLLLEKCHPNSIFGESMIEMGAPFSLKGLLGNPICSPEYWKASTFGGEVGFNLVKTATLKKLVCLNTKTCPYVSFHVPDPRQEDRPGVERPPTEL
# Test: Inhibition of ovine COX1 assessed as PGF2alpha level by EIA
# How it was run: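 Ovine COX-1 with heme in 0.1 M Tris-HCl pH 8.0 (5 mM EDTA, 2 mM phenol); compound at […] (final), 2 min preincubation at 37 °C. Started with arachidonic acid (100 µM), stopped after 2 min with 1 M HCl. PGH2 reduced to PGF2α by stannous chloride and quantified by EIA (18 h, room temperature; Ellman's reagent, 410 nm). IC50 from percent inhibition, mean of two determinations.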
row,IC50 [µM],SMILES
1,> 100,COC1(c2cccc(CNc3cc(Cl)ccc3OCc3ccccc3)c2)CCOCC1
2,34.6,COC1(c2cccc(CNc3ccc(Cl)cc3OCc3ccccc3)c2)CCOCC1
3,6.2,CS(=O)(=O)Nc1ccc([N+](=O)[O-])cc1Oc1ccccc1 [NIMESULIDE]
4,7.9,COC1(c2cccc(CS(=O)(=O)Nc3ccc([N+](=O)[O-])cc3OCc3ccccc3)c2)CCOCC1
5,> 100,COC1(c2cccc(CN(c3ccc(Cl)cc3OCc3ccccc3)S(C)(=O)=O)c2)CCOCC1
6,24.4,COC1(c2cccc(CS(=O)(=O)Nc3ccc(Cl)cc3OCc3ccccc3)c2)CCOCC1
7,13.5,COC1(c2cccc(CN(c3ccc([N+](=O)[O-])cc3OCc3ccccc3)S(C)(=O)=O)c2)CCOCC1
8,> 100,COC1(c2cccc(CN(c3cc(Cl)ccc3OCc3ccccc3)S(C)(=O)=O)c2)CCOCC1

# Second part, the compound before the results:
row,SMILES,IC50 [µM]
1,COC1(c2cccc(COc3ccc(Br)cc3OCc3ccccc3)c2)CCOCC1,> 100
2,COC1(c2cccc(CS(=O)(=O)Nc3cc(C)ccc3OCc3ccccc3)c2)CCOCC1,16.5
3,COC1(c2cccc(COc3ccc(Cl)cc3OCc3ccccc3)c2)CCOCC1,> 100
4,COC1(c2cccc(COc3ccccc3OCc3ccccc3)c2)CCOCC1,> 100
5,CCOC(=O)c1ccc(OCc2ccccc2)c(NS(=O)(=O)Cc2cccc(C3(OC)CCOCC3)c2)c1,11.6
6,COC1(c2cccc(CNc3ccc([N+](=O)[O-])cc3OCc3ccccc3)c2)CCOCC1,88.8
7,COC1(c2cccc(CNc3ccccc3OCc3ccccc3)c2)CCOCC1,> 100
8,COC1(c2cccc(CS(=O)(=O)Nc3ccccc3OCc3ccccc3)c2)CCOCC1,14.8
9,COC1(c2cccc(CS(=O)(=O)Nc3cc(Cl)ccc3OCc3ccccc3)c2)CCOCC1,15.6
10,COC1(c2cccc(CNc3cc(C)ccc3OCc3ccccc3)c2)CCOCC1,> 100
11,COC1(c2cccc(CN(c3cc(C)ccc3OCc3ccccc3)S(C)(=O)=O)c2)CCOCC1,> 100
12,CCOC(=O)c1ccc(OCc2cccc(C3(OC)CCOCC3)c2)c(OCc2ccccc2)c1,44.2
13,COC1(c2cccc(CN(c3ccccc3OCc3ccccc3)S(C)(=O)=O)c2)CCOCC1,> 100
